Results reported in ChEMBL document CHEMBL1275449, “Potent in vitro antifungal activities of naturally occurring acetylenic acids” (Antimicrob Agents Chemother, 2008).
Active and inactive are the calls of the source.

Tests used:
Candida albicans [1] = assay: Antifungal activity against Candida albicans ATCC 90028 at 542.7 uM after 48 hrs by CLSI method; format: functional, organism-based
How it was run: (§1)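 Candida inocula came from 24–72-h SD agar colonies suspended in saline. They were diluted by OD630 standard curve into RPMI 1640 (0.2% dextrose, 0.03% glutamine, 0.165 M MOPS, pH 7.0) to 1.5 × 10³ CFU/ml. Compounds were run as 11 twofold dilutions in 20% DMSO-saline, in duplicate, at 35°C for 48 h, with OD530 read before and after. Percent growth at the top concentration, IC50, MIC, and MFC (SD agar plating) were derived.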

Candida albicans [2] = assay: Antifungal activity against Candida albicans ATCC 200955 at 542.7 uM after 48 hrs by CLSI method; format: functional, organism-based; how it was run: as §1
Candida albicans [3] = assay: Antifungal activity against Fluconazole resistant Candida albicans isolate 1 at 542.7 uM after 48 hrs by CLSI method; format: functional, organism-based
How it was run: (§2)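 Candida in CLSI broth microdilution. Saline colony suspension set to 1.5 × 10³ CFU/ml (final) in MOPS-buffered RPMI 1640, pH 7.0. Test agent given as twofold serial dilutions in 20% DMSO-saline, duplicate wells. 35°C for 48 h. Growth read as OD530 before and after incubation. Percent inhibition scored at the highest test concentration.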

Candida albicans [4] = assay: Antifungal activity against Fluconazole resistant Candida albicans isolate 17 at 542.7 uM after 48 hrs by CLSI method; format: functional, organism-based; how it was run: as §2
Nakaseomyces glabratus = assay: Antifungal activity against Candida glabrata ATCC 90030 at 542.7 uM after 48 hrs by CLSI method; format: functional, organism-based; how it was run: as §1
Pichia kudriavzevii [5] = assay: Antifungal activity against Candida krusei ATCC 6258 at 542.7 uM after 48 hrs by CLSI method; format: functional, organism-based
How it was run: (§3)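 Yeast suspensions made from 3-5 colonies off 24-72 h SD agar plates in saline. They were diluted by OD630 standard curve in RPMI 1640 (0.2% dextrose, 0.03% glutamine, 0.165 M MOPS, pH 7.0) to 1.5 × 10³ CFU/ml. Twofold dilutions (11 concentrations, 20% DMSO-saline) run in duplicate. OD530 read before and after 35°C, 48 h. Line values are top test concentrations; no-growth endpoints give MIC/MFC.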

Trichophyton rubrum [6] = assay: Antifungal activity against Trichophyton rubrum ATCC 10218 by CLSI method; format: functional, organism-based
How it was run: (§4)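 Growth scraped from 1- to 6-week-old potato dextrose slants and filtered through Miracloth. Diluted in 5% Alamar blue-RPMI 1640 (MOPS pH 7.0) to 2.7 × 10⁴ CFU/ml. Eleven twofold dilutions in duplicate. Fluorescence at 544 nm excitation/590 nm emission read before and after 35°C, 5 days. IC50 fitted from percent growth. MIC taken as no detectable growth; MFC from clear or blue wells plated on PD agar.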

Candida parapsilosis [7] = assay: Antifungal activity against Candida parapsilosis ATCC 22019 at 542.7 uM after 48 hrs by CLSI method; format: functional, organism-based; how it was run: as §3
Trichophyton rubrum [8] = assay: Antifungal activity against Trichophyton rubrum ATCC MYA-4438 by CLSI method; format: functional, organism-based; how it was run: as §4
[9] = system: Trichophyton mentagrophytes; assay: Antifungal activity against Trichophyton mentagrophytes ATCC 9533 by CLSI method; format: functional, organism-based; how it was run: as §4
Candida tropicalis [10] = assay: Antifungal activity against Candida tropicalis ATCC 750 at 542.7 uM after 48 hrs by CLSI method; format: functional, organism-based; how it was run: as §3
[11] = system: Trichophyton mentagrophytes; assay: Antifungal activity against Trichophyton mentagrophytes ATCC MYA-4439 by CLSI method; format: functional, organism-based; how it was run: as §4
Cryptococcus neoformans [12] = assay: Antifungal activity against Cryptococcus neoformans ATCC 66031 after 72 hrs by CLSI method; format: functional, organism-based; details: ATCC 66031, 72 h
How it was run: (§5)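 SD broth replaced RPMI because growth in RPMI was poor; other CLSI conditions were kept. Inoculum was 1.5 × 10³ CFU/ml from colonies on SD agar, checked by plating. Twofold serial dilutions (11 concentrations) in 20% DMSO-saline were tested in duplicate. OD530 was read before and after incubation at 35°C for 72 h. Percent growth gave IC50; the MIC is the lowest concentration with no detectable growth.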

Cryptococcus neoformans [13] = assay: Antifungal activity against Cryptococcus neoformans ATCC 90113 after 72 hrs by CLSI method; format: functional, organism-based; details: ATCC 90113, 72 h; how it was run: as §5
Candida tropicalis [14] = assay: Antifungal activity against Candida tropicalis ATCC 750 after 48 hrs by CLSI method; format: functional, organism-based; details: ATCC 750, 48 h; how it was run: as §3
Candida parapsilosis [15] = assay: Antifungal activity against Candida parapsilosis ATCC 22019 after 48 hrs by CLSI method; format: functional, organism-based; details: Lodderomyces parapsilosis, ATCC 22019, 48 h; how it was run: as §3
Pichia kudriavzevii [16] = assay: Antifungal activity against Candida krusei ATCC 6258 after 48 hrs by CLSI method; format: functional, organism-based; details: ATCC 6258, 48 h; how it was run: as §1
Candida albicans [17] = assay: Antifungal activity against Fluconazole resistant Candida albicans clinical isolate 17 after 48 hrs by CLSI method; format: functional, organism-based
How it was run: (§6)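 CLSI broth microdilution. Colonies from 24–72 h SD agar suspended in saline and sized by OD630 standard curve. Inoculum 1.5 × 10³ CFU/ml (final) in RPMI 1640 (0.2% dextrose, 0.03% glutamine, 0.165 M MOPS, pH 7.0). Twofold dilutions (11 levels) from 20% DMSO-saline, in duplicate. 35°C for 48 h, OD530 read before and after. IC50 fitted from % growth. MIC: no detectable growth. MFC: subculture onto SD agar.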

Aspergillus fumigatus [18] = assay: Antifungal activity against Aspergillus fumigatus ATCC 204305 at 542.7 uM after 48 hrs by CLSI method; format: functional, organism-based
Candida albicans [19] = assay: Antifungal activity against Fluconazole resistant Candida albicans clinical isolate 1 after 48 hrs by CLSI method; format: functional, organism-based; how it was run: as §6
Aspergillus fumigatus [20] = assay: Antifungal activity against Aspergillus fumigatus ATCC 90906 at 542.7 uM after 48 hrs by CLSI method; format: functional, organism-based
Aspergillus flavus = assay: Antifungal activity against Aspergillus flavus ATCC 204304 at 542.7 uM after 48 hrs by CLSI method; format: functional, organism-based
Candida albicans [21] = assay: Antifungal activity against Candida albicans ATCC 200955 after 48 hrs by CLSI method; format: functional, organism-based; details: ATCC 200955, 48 h; how it was run: as §6
Aspergillus niger [22] = assay: Antifungal activity against Aspergillus niger ATCC 16404 at 542.7 uM after 48 hrs by CLSI method; format: functional, organism-based
[23] = system: Trichophyton mentagrophytes; assay: Antifungal activity against Trichophyton mentagrophytes ATCC MYA-4439 at 542.7 uM after 5 days by CLSI method; format: functional, organism-based
Candida albicans [24] = assay: Antifungal activity against Candida albicans ATCC 32354 after 48 hrs by CLSI method; format: functional, organism-based; details: ATCC 32354, 48 h; how it was run: as §6
[25] = system: Trichophyton mentagrophytes; assay: Antifungal activity against Trichophyton mentagrophytes ATCC 9533 at 542.7 uM after 5 days by CLSI method; format: functional, organism-based
Trichophyton rubrum [26] = assay: Antifungal activity against Trichophyton rubrum ATCC MYA-4438 at 542.7 uM after 5 days by CLSI method; format: functional, organism-based
Trichophyton rubrum [27] = assay: Antifungal activity against Trichophyton rubrum ATCC 10218 at 542.7 uM after 5 days by CLSI method; format: functional, organism-based
Candida albicans [28] = assay: Antifungal activity against Candida albicans assessed as inhibition of morphogenesis at 10 uM; format: functional, organism-based
Candida albicans [29] = assay: Antifungal activity against Candida albicans assessed as inhibition of growth at 100 uM; format: functional, organism-based
Candida albicans [30] = assay: Antifungal activity against Candida albicans ATCC 14053 after 48 hrs by CLSI method; format: functional, organism-based; details: ATCC 14053, 48 h; how it was run: as §6
Candida albicans [31] = assay: Antifungal activity against Candida albicans ATCC 60193 after 48 hrs by CLSI method; format: functional, organism-based; details: ATCC 60193, 48 h; how it was run: as §6
Candida albicans [32] = assay: Antifungal activity against Candida albicans ATCC 14053 at 542.7 uM after 48 hrs by CLSI method; format: functional, organism-based
Candida albicans [33] = assay: Antifungal activity against Candida albicans ATCC 60193 at 542.7 uM after 48 hrs by CLSI method; format: functional, organism-based; how it was run: as §1
Candida albicans [34] = assay: Antifungal activity against Candida albicans ATCC 32354 at 542.7 uM after 48 hrs by CLSI method; format: functional, organism-based; how it was run: as §1
Aspergillus niger [35] = assay: Antifungal activity against Aspergillus niger ATCC 16404 after 48 h by CLSI method; details: ATCC 16404, 48 h

C=CCCCCCCCCC(=O)O [UNDECYLENIC ACID]
111 µM: IC50 (Trichophyton rubrum [8])
279 µM: IC50 [9]
136 µM: MIC (Cryptococcus neoformans [12])
379 µM: IC50 [11]
271 µM: MFC (Cryptococcus neoformans [12]) | MIC (Cryptococcus neoformans [13])
415 µM: IC50 (Aspergillus niger [35])
2.7 µM: IC50 (Cryptococcus neoformans [12])
25.3 µM: IC50 (Cryptococcus neoformans [13])
270 µM: IC50 (Trichophyton rubrum [6])
> 543 µM: IC50 (Candida tropicalis [14]) | IC50 (Candida parapsilosis [15]) | IC50 (Pichia kudriavzevii [16]) | IC50 (Candida albicans [17]) | IC50 (Candida albicans [19]) | IC50 (Candida albicans [21]) | IC50 (Candida albicans [24]) | IC50 (Candida albicans [30]) | IC50 (Candida albicans [31])
active: inhibition (Candida albicans [28])
inactive: Activity (Candida albicans [1]) | Activity (Candida albicans [2]) | Activity (Candida albicans [3]) | Activity (Candida albicans [4]) | Activity (Nakaseomyces glabratus) | Activity (Pichia kudriavzevii [5]) | Activity (Candida parapsilosis [7]) | Activity (Candida tropicalis [10]) | Activity (Aspergillus fumigatus [18]) | Activity (Aspergillus fumigatus [20]) | Activity (Aspergillus flavus) | Activity (Aspergillus niger [22]) | Activity [23] | Activity [25] | Activity (Trichophyton rubrum [26]) | Activity (Trichophyton rubrum [27]) | inhibition (Candida albicans [29]) | Activity (Candida albicans [32]) | Activity (Candida albicans [33]) | Activity (Candida albicans [34])
543 µM: MIC (Trichophyton rubrum [6]) | MIC (Trichophyton rubrum [8]) | MIC [9] | MIC [11] | MFC (Cryptococcus neoformans [13])
